Values after ≈ are worked out from the molar mass of the structure shown. Values joined by “and” are separate entries in the source; they are usually repeats but may differ in a detail not shown here. Equal values may be shown once.

By IC50 is commonly meant the concentration at which inhibition is half-maximal. What is called AUC(0-t) is exposure summed from dosing to a finite time, without extrapolation to infinity. Higher therefore signals high exposure. The Cmax is the maximum level reached in the sampled fluid or tissue. The term Tmax denotes the time from dosing to the highest level. Usually solubility stands for the concentration that dissolves in the medium under given conditions. Lower therefore signals a poorly soluble substance.

For series [1] the following is noted: successive pKa of the acid itself; no reference given; cited from earlier work.
In the next series the test system is Cdk-9. The note with it: read-out: Cdk-9 IC50; cited from earlier work.
Series [2] is described as follows: thermodynamic equilibrium solubility in water. In kind it is physicochemical. The note with it: 25 °C, 24 h. An outline of the steps:
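Excess solid was added to water, vortexed for 5 min, then shaken at 300 rpm and 25 °C for 24 h. After centrifugation (14 000 rpm, 10 min), the supernatant was quantified by reversed-phase C18 HPLC. Elution used a methanol/0.1% formic acid gradient with photodiode detection and a 37 °C column. Calibration covered 5–160 μg/mL.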

A short description of series [3]: in vitro dissolution under sink conditions. It counts as physicochemical. In outline: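 Samples (1 mL) were taken at 15, 30, 60, 120, 240 and 360 min and replaced with fresh prewarmed medium. Samples were filtered (0.45 μm PVDF), diluted in methanol and quantified by HPLC. Runs were in triplicate. AUC0–t was obtained by the trapezoidal rule to the last time point.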

Another series concerns the target Cdk-9/T1 (Homo sapiens, UniProt P50750). Briefly: Cdk-9/T1 radioactive. It counts as biochemical. Particulars: read-out: % inhibition (±SD) Cdk-9/T1, 500 nM. In outline: (§1)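 Radioactive filter-binding kinase assay using 33P-ATP, run at an external kinase-profiling centre, with the test compound at 500 nM. Enzyme activity remaining was expressed as a percentage of control, and % inhibition was calculated as 100 − % enzyme activity.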

Series [4] is described as follows: oral pharmacokinetics in BALB/c mice. Particulars: 50 mg/kg. In kind it is in vivo. An outline of the steps: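 Male BALB/c mice aged 8–13 weeks received a single oral dose of 50 mg/kg in 1% v/v Tween 80 + 0.5% w/v sodium CMC. Retro-orbital blood was collected into K2EDTA (n = 3/time point) at 0.25–24 h. Plasma was prepared within 30 min and stored below −60 °C. Plasma was analysed by LC-MS/MS (LLOQ 5.05 ng/mL), and parameters were derived by noncompartmental analysis.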

The nature of series [5]: moisture content by loss on drying. In kind it is physicochemical. The note with it: at the end of 6 months.
In the next series the target is Cdk-2/A (Homo sapiens, UniProt P24941). Briefly: Cdk-2/A radioactive. Particulars: read-out: % inhibition (±SD) Cdk-2/A, 500 nM. It counts as biochemical. An outline of the steps:
as §1

Series [6] in a line: solubility in reaction solvents for scale-up. In kind it is physicochemical.

Cdk-9/T1, sequence (P50750 whole entry): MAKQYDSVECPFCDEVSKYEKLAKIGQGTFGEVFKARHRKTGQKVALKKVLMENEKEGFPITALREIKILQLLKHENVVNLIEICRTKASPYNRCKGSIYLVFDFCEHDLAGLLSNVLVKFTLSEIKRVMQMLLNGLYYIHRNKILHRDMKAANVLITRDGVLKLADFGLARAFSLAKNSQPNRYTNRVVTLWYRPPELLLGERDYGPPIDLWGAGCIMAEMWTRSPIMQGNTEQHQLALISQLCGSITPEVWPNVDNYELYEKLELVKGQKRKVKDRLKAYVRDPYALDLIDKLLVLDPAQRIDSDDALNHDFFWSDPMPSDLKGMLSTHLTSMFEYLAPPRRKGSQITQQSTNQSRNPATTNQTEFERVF
Cdk-9/T1, sequence (O60563 whole entry partner): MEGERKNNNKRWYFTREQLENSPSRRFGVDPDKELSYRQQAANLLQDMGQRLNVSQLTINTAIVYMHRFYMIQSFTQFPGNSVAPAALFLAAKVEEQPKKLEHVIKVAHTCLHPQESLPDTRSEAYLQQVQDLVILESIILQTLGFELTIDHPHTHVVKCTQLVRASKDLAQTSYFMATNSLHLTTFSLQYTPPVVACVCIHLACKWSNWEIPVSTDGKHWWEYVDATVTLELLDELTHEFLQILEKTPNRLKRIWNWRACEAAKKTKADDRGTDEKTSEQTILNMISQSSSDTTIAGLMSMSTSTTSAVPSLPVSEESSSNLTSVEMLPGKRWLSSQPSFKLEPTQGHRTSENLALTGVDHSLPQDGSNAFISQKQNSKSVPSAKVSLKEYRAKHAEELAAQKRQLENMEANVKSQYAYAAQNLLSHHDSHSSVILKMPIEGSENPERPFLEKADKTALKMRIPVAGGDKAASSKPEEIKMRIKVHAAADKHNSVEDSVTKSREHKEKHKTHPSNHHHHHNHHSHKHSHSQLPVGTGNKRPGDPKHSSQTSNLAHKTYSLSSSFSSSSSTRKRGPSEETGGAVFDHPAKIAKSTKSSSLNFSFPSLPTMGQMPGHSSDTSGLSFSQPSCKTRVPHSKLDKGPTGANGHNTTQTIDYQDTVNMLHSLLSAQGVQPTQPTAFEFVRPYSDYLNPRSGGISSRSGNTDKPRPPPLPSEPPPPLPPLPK

For `Nc1ccc(C(=O)O)cc1` [4-aminobenzoic acid], the “pKa values of counterions” value in [1] was 2.38.

With `CN1CC[C@H](c2c(O)cc(O)c3c(=O)cc(/C=C/c4c(Cl)cccc4Cl)oc23)[C@H](O)C1` [IIIM-290, 2-((E)-2,6-Dichlorostyryl)-5,7-dihydroxy-8-((3S,4R)-3-hydroxy-1-methylpiperidin-4-yl)-4H-chromen-4-one], in the series on Cdk-9, the IC50 was 1.9 nM. The “thermodynamic equilibrium solubility in water” value in series [2] is ~8.6 µg/mL and 8.61 ± 1.8 µg/mL. Further, in series [3] (HCl buffer pH 1.2, 0.25% SLS, 30 min), the “% drug dissolved in HCl buffer (pH 1.2) at 30 min” value turned out to be 83%. For the same molecule, the “AUC0–t (mean ± SEM), dissolution in HCl buffer (pH 1.2)” value in series [3] (HCl buffer pH 1.2, 0.25% w/v SLS) was determined as 2102.46 ± 80.09 μg/mL min. The “dissolution in phosphate buffer (pH 6.8) at the end of 60 min” value in series [3] (phosphate buffer pH 6.8, 0.25% SLS, 60 min) is on record as 63%. The “AUC0–t (mean ± SEM), dissolution in phosphate buffer (pH 6.8)” value in [3] (phosphate buffer pH 6.8, 0.25% w/v SLS) worked out at 4898.69 ± 317.03 μg/mL min. Also, the “AUC0–t (mean ± SEM), dissolution in water” value in series [3] (water, 0.25% w/v SLS) was found to be 3557.23 ± 247.03 µg·min/mL. Moreover, the “dissolution in water at the end of 120 min” value in series [3] (water, 0.25% w/v SLS, 37 °C, 120 min) is recorded as 49 % w/v. Further, the inhibition at 0.5 µM is 94 ± 0.8% at Cdk-9/T1 and 90 ± 0.2% at Cdk-2/A. In series [4], this molecule displayed a T1/2 of 1.92 h. The AUC(0-t) in [4] (male, BALB/c, mouse, plasma, po, AUC0–t) was determined as 2570 ng·h/mL. Moreover, the Cmax in series [4] (male, BALB/c, mouse, plasma, po, Cmax) is 656 ng/mL. In series [4] (male, BALB/c, mouse, plasma, po, Tmax), the Tmax stood at 1 h. Moreover, the “% moisture content” value in series [5] is 3.5 % w/w. The solubility in methanol in [6] came to 500 µg/mL (≈ 1080 µM). Moreover, the solubility in [6] (methanol, solubility in methanol) is ~500 µg/mL (≈ 1080 µM).

Take `O=C(O)CC(O)(CC(=O)O)C(=O)O` [citric acid]: the “pKa values of counterions” value in series [1] was 3.73.

Source of the values: paper PMC6072253 (ACS Omega, 2018).
